The values below come from ChEMBL document CHEMBL1828610, “Novel peptide-specific quantitative structure-activity relationship (QSAR) analysis applied to collagen IV peptides with antiangiogenic activity” (2011).

Active and inactive are the calls of the source. No cut-off for these calls is given here. Square brackets hold non-standard residues; d marks the D form. Peptide text beside a SMILES is read from it. Abu = CC[C@H](N)C(=O)O

Test [1] concerns HUVEC. The test can be described thus: Antiangiogenic activity in human HUVEC cells assessed as inhibition of cell adhesion at 100 uM upto 3 hrs by migration assay. The format is functional. A digest of the protocol: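 HUVEC (passages 2–7, EGM-2, 37°C, 5% CO2) seeded at 25,000 cells/well in single-compartment impedance E-plates with or without peptide at 100 μM; adhesion tracked as change in cell index amplitude over 3 hours. Two biological replicates, each the mean of three same-plate technical replicates; expressed as percent inhibition relative to vehicle control.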

Test [2] concerns HUVEC. In words: Antiangiogenic activity in human HUVEC cells assessed as inhibition of cell migration at 50 uM. It is filed as functional. In a few lines:
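Real-time impedance migration: upper chamber coated with fibronectin (20μg/ml), 45,000 HUVEC/well (passages 2–7) added with or without peptide at 50 μM; fully supplemented medium below as chemoattractant; migration read as cell index from sensors under porous membrane. Duplicate experiments, each averaging three same-plate replicates; percent inhibition versus vehicle control.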

Test [3] deals with HUVEC. The test can be described thus: Antiangiogenic activity in human HUVEC cells assessed as inhibition of cell proliferation at 100 uM after 72 hrs by WST-1-based colorimetric assay. It is filed as functional. In a few lines:
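HUVEC (passages 2–7) plated at 2000 cells/well, peptide 100 μM added in fully supplemented medium to adherent cells for 72 hours; WST-1 then applied in serum-free medium for four hours and absorbance read at 450 nm. Two biological replicates, each mean of three technical replicates; percent inhibition relative to vehicle control.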

The subject of test [4] is HUVEC. In words: Antiangiogenic activity in human HUVEC cells assessed as inhibition of tube structure formation at 100 uM relative to control. The format is functional, cell-based. A digest of the protocol: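 Wells coated with reduced growth factor basement membrane matrix, gelled 30 minutes at 37 °C; HUVEC seeded on gel at 15,000 cells/well with or without peptide (100 μM), control receiving equal DMSO vehicle. Incubated overnight at 37 °C, 5% CO2; tube structures imaged by camera on inverted microscope.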

In general, inhibition refers to the relative decrease from the control value, in per cent.

As for H-LRRFSTMPFMFGNINNVGNF-OH, the results for the inhibition at 100 µM in the test on HUVEC [1] and in the test on HUVEC [3] were 97.8% and 25.7%, respectively. For the same compound, the inhibition at 50 µM with HUVEC [2] worked out at 87.9%.
H-LRRFSTMPFMFTNINNVTNF-OH: the inhibition at 100 µM in the test on HUVEC [1] came out at 98.7%; in the test on HUVEC [3], 59.1%. For the same compound, the inhibition at 50 µM with HUVEC [2] was 96.1%.
Consider H-LRRFSTMPFMFVNINNVVNF-OH, for which the inhibition result in the test on HUVEC [4] was “Active”. For the same compound, the inhibition at 100 µM with HUVEC [1] worked out at 95.1%; in the test on HUVEC [3], 62.2%. Besides, the inhibition at 50 µM in the test with HUVEC [2] came to 98.8%.
As to H-LNRFSTMPF-OH, the inhibition at 100 µM with HUVEC [1] turned out to be 0.32%; in the test with HUVEC [3], 6.35%. In the test with HUVEC [2], the inhibition at 50 µM is -16.1%.
As for `CC[C@H](NC(=O)[C@H](Cc1ccccc1)NC(=O)[C@H](CCSC)NC(=O)[C@@H](N)Cc1ccccc1)C(=O)N[C@@H](CC(N)=O)C(=O)N[C@H](C(=O)N[C@@H](CC(N)=O)C(=O)N[C@@H](CC(N)=O)C(=O)N[C@H](C(=O)N[C@@H](CC)C(=O)N[C@@H](CC(N)=O)C(=O)N[C@@H](Cc1ccccc1)C(=O)O)C(C)C)[C@@H](C)CC` (H-FMF[Abu]NINNV[Abu]NF-OH), the inhibition at 100 µM with HUVEC [1] was found to be 66.2%; in the test on HUVEC [3] it was 28.3%. For the same compound, the inhibition at 50 µM in the test on HUVEC [2] is -16.6%.
Consider `CC[C@H](NC(=O)[C@H](Cc1ccccc1)NC(=O)[C@H](CCSC)NC(=O)[C@H](Cc1ccccc1)NC(=O)[C@@H]1CCCN1C(=O)[C@H](CCSC)NC(=O)[C@@H](NC(=O)[C@H](CO)NC(=O)[C@H](Cc1ccccc1)NC(=O)[C@H](CCCNC(=N)N)NC(=O)[C@H](CCCNC(=N)N)NC(=O)[C@@H](N)CC(C)C)[C@@H](C)O)C(=O)N[C@@H](CC(N)=O)C(=O)N[C@H](C(=O)N[C@@H](CC(N)=O)C(=O)N[C@@H](CC(N)=O)C(=O)N[C@H](C(=O)N[C@@H](CC)C(=O)N[C@@H](CC(N)=O)C(=O)N[C@@H](Cc1ccccc1)C(=O)O)C(C)C)[C@@H](C)CC` (H-LRRFSTMPFMF[Abu]NINNV[Abu]NF-OH), for which the inhibition at 100 µM turned out to be 98.5% in the test with HUVEC [1] and 69.7% in the test with HUVEC [3]. Besides, the inhibition at 50 µM in the test on HUVEC [2] is 97%.
For `CC[C@H](NC(=O)[C@@H](N)Cc1ccccc1)C(=O)N[C@@H](CC(N)=O)C(=O)N[C@H](C(=O)N[C@@H](CC(N)=O)C(=O)O)[C@@H](C)CC` (H-F[Abu]NIN-OH), the inhibition at 100 µM with HUVEC [1] amounted to 3.45%; in the test with HUVEC [3], 8.17%. Moreover, the inhibition at 50 µM in the test with HUVEC [2] was -23.7%.
For H-LRRFSTMP-OH, the inhibition result in the test on HUVEC [4] is “Active”. The inhibition at 100 µM in the test on HUVEC [1] was -0.14%; with HUVEC [3] it was 7.02%. Further, the inhibition at 50 µM in the test on HUVEC [2] is -20.1%.
For the compound `CC[C@H](NC(=O)[C@H](Cc1ccccc1)NC(=O)[C@H](CCSC)NC(=O)[C@H](Cc1ccccc1)NC(=O)[C@@H]1CCCN1C(=O)[C@H](CCSC)NC(=O)[C@@H](NC(=O)[C@@H](N)CO)[C@@H](C)O)C(=O)N[C@@H](CC(N)=O)C(=O)N[C@H](C(=O)N[C@@H](CC(N)=O)C(=O)N[C@@H](CC(N)=O)C(=O)N[C@H](C(=O)N[C@@H](CC)C(=O)N[C@@H](CC(N)=O)C(=O)N[C@@H](Cc1ccccc1)C(=O)O)C(C)C)[C@@H](C)CC` (H-STMPFMF[Abu]NINNV[Abu]NF-OH), the inhibition at 100 µM in the test with HUVEC [1] was 6.82%; in the test with HUVEC [3], 13.8%. Moreover, in the test with HUVEC [2], the inhibition at 50 µM was -24.5%.
Consider H-LRRFSTMPFMF-OH, for which the values for the inhibition at 100 µM in the test with HUVEC [1] and in the test on HUVEC [3] were -2.6% and 2.97%, respectively. Moreover, the inhibition at 50 µM in the test with HUVEC [2] was -14.2%.
`CC[C@H](C)[C@H](NC(=O)[C@H](CC(N)=O)NC(=O)[C@@H](NC(=O)[C@H](Cc1ccccc1)NC(=O)[C@H](C)NC(=O)[C@H](Cc1ccccc1)NC(=O)[C@@H]1CCCN1C(=O)[C@H](CCSC)NC(=O)[C@@H](NC(=O)[C@H](CO)NC(=O)[C@H](Cc1ccccc1)NC(=O)[C@H](CCCNC(=N)N)NC(=O)[C@H](CCCNC(=N)N)NC(=O)[C@@H](N)CC(C)C)[C@@H](C)O)[C@@H](C)CC)C(=O)N[C@@H](CC(N)=O)C(=O)N[C@@H](CC(N)=O)C(=O)N[C@H](C(=O)N[C@H](C(=O)N[C@@H](CC(N)=O)C(=O)N[C@@H](Cc1ccccc1)C(=O)O)[C@@H](C)CC)C(C)C`: the inhibition entry in the test with HUVEC [4] was “Active”. For the same compound, the inhibition at 100 µM amounted to 94.8% with HUVEC [1] and 46.6% in the test with HUVEC [3]. The inhibition at 50 µM in the test on HUVEC [2] stood at 69.3%.
As to `CC[C@H](NC(=O)[C@H](C)NC(=O)[C@H](CCSC)NC(=O)[C@H](Cc1ccccc1)NC(=O)[C@@H]1CCCN1C(=O)[C@H](CCSC)NC(=O)[C@@H](NC(=O)[C@H](CO)NC(=O)[C@H](Cc1ccccc1)NC(=O)[C@H](CCCNC(=N)N)NC(=O)[C@H](CCCNC(=N)N)NC(=O)[C@@H](N)CC(C)C)[C@@H](C)O)C(=O)N[C@@H](CC(N)=O)C(=O)N[C@H](C(=O)N[C@@H](CC(N)=O)C(=O)N[C@@H](CC(N)=O)C(=O)N[C@H](C(=O)N[C@@H](CC)C(=O)N[C@@H](CC(N)=O)C(=O)N[C@@H](Cc1ccccc1)C(=O)O)C(C)C)[C@@H](C)CC` (H-LRRFSTMPFMA[Abu]NINNV[Abu]NF-OH), the inhibition at 100 µM in the test on HUVEC [1] was found to be 99.3%; in the test on HUVEC [3] it was 65.1%. Besides, in the test on HUVEC [2], the inhibition at 50 µM turned out to be 99.6%.
With `CC[C@H](NC(=O)[C@H](Cc1ccccc1)NC(=O)[C@H](CCSC)NC(=O)[C@H](C)NC(=O)[C@@H]1CCCN1C(=O)[C@H](CCSC)NC(=O)[C@@H](NC(=O)[C@H](CO)NC(=O)[C@H](Cc1ccccc1)NC(=O)[C@H](CCCNC(=N)N)NC(=O)[C@H](CCCNC(=N)N)NC(=O)[C@@H](N)CC(C)C)[C@@H](C)O)C(=O)N[C@@H](CC(N)=O)C(=O)N[C@H](C(=O)N[C@@H](CC(N)=O)C(=O)N[C@@H](CC(N)=O)C(=O)N[C@H](C(=O)N[C@@H](CC)C(=O)N[C@@H](CC(N)=O)C(=O)N[C@@H](Cc1ccccc1)C(=O)O)C(C)C)[C@@H](C)CC` (H-LRRFSTMPAMF[Abu]NINNV[Abu]NF-OH), the inhibition at 100 µM with HUVEC [1] amounted to 95.6%; with HUVEC [3], 65.4%. Further, the inhibition at 50 µM with HUVEC [2] stood at 99.8%.
Consider H-LRRFSTMPFMFSNINNVSNF-OH, for which the figures for the inhibition at 100 µM with HUVEC [1] and in the test on HUVEC [3] were 98% and 50.5%, respectively. Besides, in the test with HUVEC [2], the inhibition at 50 µM came to 92.6%.
With `CC[C@H](NC(=O)[C@@H](NC(=O)[C@H](CC(N)=O)NC(=O)[C@H](CC(N)=O)NC(=O)[C@@H](NC(=O)[C@H](CC(N)=O)NC(=O)[C@H](CC)NC(=O)[C@@H](N)Cc1ccccc1)[C@@H](C)CC)C(C)C)C(=O)N[C@@H](CC(N)=O)C(=O)O` (H-F[Abu]NINNV[Abu]N-OH), the inhibition at 100 µM in the test on HUVEC [1] was determined as 77.5%; with HUVEC [3], 20.6%. Besides, the inhibition at 50 µM with HUVEC [2] amounted to 40.4%.
`CC[C@H](C)[C@H](NC(=O)[C@H](CC(N)=O)NC(=O)[C@H](CS)NC(=O)[C@H](Cc1ccccc1)NC(=O)[C@H](CCSC)NC(=O)[C@H](Cc1ccccc1)NC(=O)[C@@H]1CCCN1C(=O)[C@H](CCSC)NC(=O)[C@@H](NC(=O)[C@H](CO)NC(=O)[C@H](Cc1ccccc1)NC(=O)[C@H](CCCNC(=N)N)NC(=O)[C@H](CCCNC(=N)N)NC(=O)[C@@H](N)CC(C)C)[C@@H](C)O)C(=O)N[C@@H](CC(N)=O)C(=O)N[C@@H](CC(N)=O)C(=O)N[C@H](C(=O)N[C@@H](CS)C(=O)N[C@@H](CC(N)=O)C(=O)N[C@@H](Cc1ccccc1)C(=O)O)C(C)C` (H-LRRFSTMPFMFCNINNVCNF-OH): the results for the inhibition at 100 µM in the test on HUVEC [1] and with HUVEC [3] were 96.2% and 67.5%, respectively. Besides, the inhibition at 50 µM in the test with HUVEC [2] was found to be 91%.
As to H-LRRFSTMPFMFININNVINF-OH, the inhibition at 100 µM with HUVEC [1] is 98.6%; with HUVEC [3], 73.2%. In the test with HUVEC [2], the inhibition at 50 µM was found to be 92.9%.
Consider `CC[C@H](NC(=O)[C@@H](NC(=O)[C@H](CC(N)=O)NC(=O)[C@H](CC(N)=O)NC(=O)[C@@H](NC(=O)[C@@H](N)CC(N)=O)[C@@H](C)CC)C(C)C)C(=O)N[C@@H](CC(N)=O)C(=O)N[C@@H](Cc1ccccc1)C(=O)O` (H-NINNV[Abu]NF-OH), for which the inhibition at 100 µM stood at 70.8% in the test on HUVEC [1] and 24.2% in the test on HUVEC [3]. Further, the inhibition at 50 µM in the test with HUVEC [2] is 31.6%.
For H-LRRFSTMPFMFANINNVANF-OH, the inhibition at 100 µM was found to be 98.2% with HUVEC [1] and 48.6% in the test on HUVEC [3]. In addition, the inhibition at 50 µM with HUVEC [2] was 99.6%.
For `CC[C@H](NC(=O)[C@H](Cc1ccccc1)NC(=O)[C@H](C)NC(=O)[C@H](Cc1ccccc1)NC(=O)[C@@H]1CCCN1C(=O)[C@H](CCSC)NC(=O)[C@@H](NC(=O)[C@H](CO)NC(=O)[C@H](Cc1ccccc1)NC(=O)[C@H](CCCNC(=N)N)NC(=O)[C@H](CCCNC(=N)N)NC(=O)[C@@H](N)CC(C)C)[C@@H](C)O)C(=O)N[C@@H](CC(N)=O)C(=O)N[C@H](C(=O)N[C@@H](CC(N)=O)C(=O)N[C@@H](CC(N)=O)C(=O)N[C@H](C(=O)N[C@@H](CC)C(=O)N[C@@H](CC(N)=O)C(=O)N[C@@H](Cc1ccccc1)C(=O)O)C(C)C)[C@@H](C)CC` (H-LRRFSTMPFAF[Abu]NINNV[Abu]NF-OH), the inhibition at 100 µM with HUVEC [1] came to 98.3%; with HUVEC [3] it was 63.6%. For the same compound, the inhibition at 50 µM in the test on HUVEC [2] amounted to 99.6%.
